This is a sample that favours compounds with a hit; in the whole collection about 4.1% have one here.
T cruzi inh: inhibitors of intracellular T. cruzi growth, primary screen, luminescence, NIH3T3 host cells; T. cruzi beta-gal in NIH3T3, 90 h; inhibition, % (no concentration beside the values); actives 1.4% (n = 300,000); AID 1885, 2009;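 active = mean inhibition across valid replicates above about 55%, limit read from the data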;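 note: signal also drops with host cell toxicity which is not excluded here; higher percent means less beta-gal luminescence so fewer parasites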
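assay system = mouse NIH/3T3 fibroblasts infected with β-gal-expressing T. cruzi Tulahuen C4 | input = 5,000 NIH/3T3 host cells per well | buffer or medium = DMEM plus 2% FBS | timing = 3 h host attachment, then at least 90 h co-culture | measured by = GalScreen luminescence, 60 min | evaluation = luminescence reflecting intracellular parasite burden, expressed as percent inhibition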
NS3 helicase inh: inhibitors of HCV NS3 helicase, primary screen, biochemical, Cy5 molecular beacon fluorescence | actives 0.56% (n = 290,000) | NS3 helicase DNA unwinding | Hepatitis C virus NS3 helicase | inhibition, % at 10.9 µM;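 active = inhibition above the mean of all tested compounds plus 3 SD, set per campaign, cut at about 35% in these data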
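Assay system – hepatitis C virus NS3 helicase domain fragment enzyme · Buffer or medium – MOPS pH 6.5, MgCl2, DTT, Tween20, BSA · Reagent – Cy5/quencher beacon DNA duplex and ATP to start · Compound – single 10.9 µM dose · Timing – 1 h at 25 °C · Technique – Cy5 beacon fluorescence read at start and 1 h · Measure – % inhibition of unwinding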
MEKK3 PB1 HTS: modulators of MEKK3-MEK5 PB1 binding, primary screen, biochemical, wildtype MEKK3, multiplex bead flow cytometry, Alexa488-MEK5; bead-based flow cytometry, Alexa488-MEK5 binding to MEKK3; actives lie on both sides; 0 = blocked by unlabeled MEK5, 100 = vehicle; binding response (% of control), % at 10 µM; actives 1.4% (n = 290,000); AID 1529, 2009;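 active = binding response more than 3 SD above or below the average of its plate-row segment, actives on both sides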;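 note: Alexa488 bead fluorescence after subtracting the streptavidin-only scavenger bead signal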
Target sequence (Q99759 whole entry, looked up): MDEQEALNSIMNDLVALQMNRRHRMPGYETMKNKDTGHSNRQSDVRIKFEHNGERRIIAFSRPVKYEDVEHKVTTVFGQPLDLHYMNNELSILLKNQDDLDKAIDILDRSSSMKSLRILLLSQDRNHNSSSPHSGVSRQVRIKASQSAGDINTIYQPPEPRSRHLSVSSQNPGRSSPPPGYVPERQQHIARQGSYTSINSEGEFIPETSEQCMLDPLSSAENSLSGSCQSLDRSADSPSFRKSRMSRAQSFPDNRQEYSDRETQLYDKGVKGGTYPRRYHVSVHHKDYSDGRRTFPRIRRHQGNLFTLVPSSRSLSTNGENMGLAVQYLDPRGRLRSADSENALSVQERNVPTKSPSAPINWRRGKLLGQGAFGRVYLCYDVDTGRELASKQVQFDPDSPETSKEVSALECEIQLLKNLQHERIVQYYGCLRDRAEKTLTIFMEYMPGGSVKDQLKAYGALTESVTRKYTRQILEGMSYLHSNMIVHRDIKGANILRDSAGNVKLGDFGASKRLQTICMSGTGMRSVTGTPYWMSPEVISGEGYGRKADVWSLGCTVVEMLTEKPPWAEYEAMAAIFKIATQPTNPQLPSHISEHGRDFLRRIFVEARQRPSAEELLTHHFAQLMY
FID counter: compounds displacing fluorescent DNA intercalator, primary screen, artefact control for HCV NS3 helicase inhibitor project, biochemical, FID fluorescence. DNA fluorescent intercalator displacement. inhibition, % at 7.9 µM. actives 0.17% (n = 290,000). AID 1845, 2009; in the data active = inhibition above about 37%;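 note: higher means more ethidium bromide displaced from hairpin DNA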
MEKK2mut PB1 HTS: MEK5 binding signal on mutant MEKK2 PB1, primary screen, biochemical, multiplex bead flow cytometry, Alexa488-MEK5; AID 1530, 2009; actives 0.35% (n = 290,000); percent response, % at 10 µM; Alexa488-MEK5 binding to MEKK2 mutant; in the data active = percent response above about 24%, passing the limit was not always enough
MEKK2wt PB1 HTS: modulators of MEK5 binding to wildtype MEKK2, primary screen, biochemical, multiplex bead flow cytometry, Alexa488-MEK5 | Mitogen-activated protein kinase kinase kinase 2 (Homo sapiens), Q9Y2U5 | Alexa488-MEK5 binding to MEKK2 WT; actives lie on both sides | binding response (% of control), % at 10 µM | actives 1.1% (n = 290,000) | AID 1531, 2009; in the data active = binding response below about 67% or above about 130%
Numbers stand for hits; i = inactive; nt = no result given; [ ] = another dose, or the depositor's remark.

SMILES	T cruzi inh	NS3 helicase inh	MEKK3 PB1 HTS	FID counter	MEKK2mut PB1 HTS	MEKK2wt PB1 HTS
Cc1cc(Nc2ccccc2)c2c([N+](=O)[O-])ccc(C)c2n1	61	i	i	i	i	i
CCOc1ccc(N2C(=O)C3Sc4[nH]c(=O)sc4C(c4ccc(OC)c(OC)c4)C3C2=O)cc1 (configuration not stated)	i	i	i	i	i	i
CC(=O)NC1CC2CCCC(C1)N2Cc1ccc(C)cc1 (configuration not stated)	i	i	i	i	i	i
CCCCN(CC)CCNC(=O)c1cc2c(=O)n(C)c3ccccc3c2s1	61	i	i	i	i	i
N/C(Cc1ccc(Cl)cc1)=N\OC(=O)c1ccc2ccccc2c1	i	i	i	i	i	i
Cc1[nH]c2ccccc2c1C(=O)COC(=O)Cn1c(C)nc2ccccc21	i	i	i	i	i	i
Cc1ccc2c(C(=O)CCl)c(C)[nH]c2c1	56	i	i	i	i	i
Nc1cc2c3c(cccc3c1)C(=O)N(CCN1CCCC1)C2=O	78	i	i	i	i	i
COc1ccc(-n2c(SCC(=O)C(C)(C)C)nc3c(sc(=S)n3-c3ccccc3)c2=O)c(OC)c1	60	i	i	i	i	i
CCC/C(O)=C1\C(=O)CC(C)(C)CC1=Nc1ccccc1O	i	i	i	i	i	i
COc1cccc(CCN2CCC(CNS(=O)(=O)c3cc(-c4cc(C)no4)ccc3C)CC2)c1	i	i	i	i	i	140
COc1ccc(C(=O)Nc2cc(C)nn2-c2nc3ccccc3[nH]2)c(OC)c1	61	i	i	i	i	i
CCCCc1nnc(NC(=O)COC)s1	i	i	i	i	i	i
O=C(CCc1ccc(Oc2cc([N+](=O)[O-])cc([N+](=O)[O-])c2)cc1)N1CCCCCC1	68	i	i	i	i	i
Oc1ccc(/C=N/Nc2nccnc2Cl)c(O)c1	59	i	i	i	i	i
CN1CCN(/N=C/c2ccc(-c3ccc([N+](=O)[O-])cc3Cl)o2)CC1	59	i	i	i	i	i
CCOc1ccc(Br)cc1/C(C)=N\NC1=NCCN1	i	i	i	i	i	i
COc1cc2oc(-c3ccc(O)cc3)cc(=O)c2c(O)c1OC	i	nt	i	nt	i	i
CCOc1ccc(CSC2=NCCN2)cc1Cl	57	i	i	i	i	i
CCCC(=O)NC(c1ccc(Cl)cc1Cl)c1ccc2cccnc2c1O (configuration not stated)	64	i	i	i	i	i
CCOc1ccc(OCC)c(NC(=O)CN2CCN(c3ccc(C)cc3C)CC2)c1	65.5	i	nt	i	nt	nt
Cc1c(N=C/C=C2\N(C)c3ccccc3C2(C)C)c(=O)n(-c2ccccc2)n1C	i	i	i	i	i	i
NC(=O)c1c(NC(=O)c2ccc([N+](=O)[O-])o2)sc2c1CCCC2	i	i	i	i	i	i
CC1Nc2ccc(C(=O)NC3CCCCC3)cc2NC1=O (configuration not stated)	i	i	i	i	i	i
Cc1cc(Nc2cccc(Cl)c2)nc(NCc2ccccc2)n1	58	i	i	i	i	i
SMILES	T cruzi inh	NS3 helicase inh	MEKK3 PB1 HTS	FID counter	MEKK2mut PB1 HTS	MEKK2wt PB1 HTS
CN(C)CCCN(C(=O)c1ccc(S(=O)(=O)N2CCc3ccccc3C2)cc1)c1nc2c(F)cccc2s1	i	i	i	i	45	208
CCOc1cc(N2CCOCC2)c(OCC)cc1NC(=O)C1CCCC1	i	i	i	i	i	i
O=C(CSc1nc(=O)n2ccccc2n1)N1N=C(c2cccs2)CC1c1ccc(F)cc1 (configuration not stated)	58	nt	nt	nt	nt	nt
CC(C)C(Nc1ncnc2c1oc1ccccc12)C(=O)O (configuration not stated)	76.9	i	i	i	i	i
CCCOc1ccc(NCC(=O)Nc2ccc(C)cc2C)cc1	75.9	i	i	i	i	i
CCOC(=O)C(C)Sc1ncc(-c2ccccc2)cn1 (configuration not stated)	i	i	i	i	i	i
O=C(NC1(C(F)(F)F)N=C(c2ccccc2)NC1=O)c1ccc(Cl)cc1Cl (configuration not stated)	i	i	i	i	i	i
COc1ccc(S(=O)(=O)NC2CC(C)(C)NC(C)(C)C2)cc1C(C)C	i	i	i	i	i	i
C=CCOc1ccc(Br)cc1CNC(C)(C)C	i	i	i	i	i	i
CC1CC(C)CN(CCCNC(=O)CN2C(=O)COc3ccc(S(=O)(=O)N4CCOCC4)cc32)C1 (configuration not stated)	i	i	i	i	i	i
CCN(CC)c1nc(-c2ccccn2)nc(-c2ccccc2)c1C#N	57.9	i	i	i	i	i
CC(C)NS(=O)(=O)c1ccc(CCC(=O)N2CCc3ccccc3C2)cc1	i	i	i	i	i	i
CC[n+]1c(C)sc2cc(C)ccc21	i	i	i	i	i	i
CCN1CCN(C(CNS(=O)(=O)c2ccc(C)cc2)c2cccnc2)CC1 (configuration not stated)	i	i	i	i	i	i
NC(=O)Cn1c(=O)n(-c2ccccc2)c(=O)c2oc3ccccc3c21	i	i	i	i	i	i
Cc1cc2oc(=O)cc(Cn3ncc(Cl)c(Cl)c3=O)c2cc1Cl	57	i	i	i	i	i
CCOC(=O)N1CCN(CC(O)COCc2cc(OC)c(OC)c(OC)c2)CC1 (configuration not stated)	i	i	i	i	i	i
CCC(C(=O)NCCc1ccccc1OC)n1nc(C)c2c(C)n(-c3ccccc3)nc2c1=O (configuration not stated)	i	i	i	i	i	i
O=S(=O)(c1ccc(-c2csc(-c3cccnc3)n2)cc1)N1CCCC1	i	i	i	i	i	i
CC(NS(=O)(=O)c1ccc(CCC(=O)N2CCN(C)CC2)cc1)c1ccccc1 (configuration not stated)	72	i	i	i	i	i
O=S(=O)(NCC(c1cccnc1)N1CCN(Cc2ccccc2)CC1)c1ccccc1 (configuration not stated)	62	i	i	i	i	i
Cc1ccc(S(=O)(=O)N2CCC(C(=O)OC(C)C(=O)NCc3ccccc3)CC2)cc1C (configuration not stated)	i	i	i	i	i	i
O=S1(=O)NC(CC2=CCCCC2)C2CCCCC2O1 (configuration not stated)	i	i	i	i	i	i
Cc1sc2ncnc(Sc3ccccc3C(=O)O)c2c1C	i	i	i	i	i	i
CN1CCN(c2nc(-c3ccncc3)nc3ccccc23)CC1	i	i	i	i	i	i

Source: PubChem (several laboratories)
